According to ChEMBL document CHEMBL1125618, “Studies on (H(+)-K+)-ATPase inhibitors of gastric acid secretion. Prodrugs of 2-[(2-pyridinylmethyl)sulfinyl]benzimidazole proton-pump inhibitors” (J Med Chem, 1991):
Active and inactive are the calls of the source. No cut-off for these calls is given here.

Legend:
[1] = biological target: T1, Potassium-transporting ATPase (Rattus norvegicus) (UniProt P09626+P18598); experiment: Inhibitory activity was evaluated by measuring the inhibition of isolated rat H+/K+ ATPase at a concentration of 10 mg/kg; type: organism-based; set-up: dose 10 mg/kg
Method in brief: (§1)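 Male Sprague-Dawley rats (~230 g), fasted 16 h without food or water in restraining cages. Compound in 1 mL isotonic saline with 25% ethanol, given sc or by gavage. Killed 3 h later. Fundic mucosa pooled from four rats per treatment, homogenized, microsomes isolated at 170000g. K+-stimulated ATPase assayed as for hog enzyme. ED50 from at least five doses, each in triplicate.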

[2] = biological target: Potassium-transporting ATPase (Sus scrofa, UniProt P19156); experiment: (§2) Activity was evaluated by measuring the inhibition of isolated hog H+/K+ ATPase; type: protein-complex assay
Sequence of Potassium-transporting ATPase (P18434 whole entry): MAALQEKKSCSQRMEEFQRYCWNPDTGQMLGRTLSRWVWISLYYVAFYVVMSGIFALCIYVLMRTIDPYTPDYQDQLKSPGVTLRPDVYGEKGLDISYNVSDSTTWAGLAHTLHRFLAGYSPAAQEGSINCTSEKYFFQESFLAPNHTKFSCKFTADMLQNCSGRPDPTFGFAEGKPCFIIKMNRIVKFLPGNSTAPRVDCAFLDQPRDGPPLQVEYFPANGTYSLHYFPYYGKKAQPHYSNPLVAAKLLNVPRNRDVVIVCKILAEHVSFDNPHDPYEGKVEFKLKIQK
Sequence of Potassium-transporting ATPase (P19156 whole entry): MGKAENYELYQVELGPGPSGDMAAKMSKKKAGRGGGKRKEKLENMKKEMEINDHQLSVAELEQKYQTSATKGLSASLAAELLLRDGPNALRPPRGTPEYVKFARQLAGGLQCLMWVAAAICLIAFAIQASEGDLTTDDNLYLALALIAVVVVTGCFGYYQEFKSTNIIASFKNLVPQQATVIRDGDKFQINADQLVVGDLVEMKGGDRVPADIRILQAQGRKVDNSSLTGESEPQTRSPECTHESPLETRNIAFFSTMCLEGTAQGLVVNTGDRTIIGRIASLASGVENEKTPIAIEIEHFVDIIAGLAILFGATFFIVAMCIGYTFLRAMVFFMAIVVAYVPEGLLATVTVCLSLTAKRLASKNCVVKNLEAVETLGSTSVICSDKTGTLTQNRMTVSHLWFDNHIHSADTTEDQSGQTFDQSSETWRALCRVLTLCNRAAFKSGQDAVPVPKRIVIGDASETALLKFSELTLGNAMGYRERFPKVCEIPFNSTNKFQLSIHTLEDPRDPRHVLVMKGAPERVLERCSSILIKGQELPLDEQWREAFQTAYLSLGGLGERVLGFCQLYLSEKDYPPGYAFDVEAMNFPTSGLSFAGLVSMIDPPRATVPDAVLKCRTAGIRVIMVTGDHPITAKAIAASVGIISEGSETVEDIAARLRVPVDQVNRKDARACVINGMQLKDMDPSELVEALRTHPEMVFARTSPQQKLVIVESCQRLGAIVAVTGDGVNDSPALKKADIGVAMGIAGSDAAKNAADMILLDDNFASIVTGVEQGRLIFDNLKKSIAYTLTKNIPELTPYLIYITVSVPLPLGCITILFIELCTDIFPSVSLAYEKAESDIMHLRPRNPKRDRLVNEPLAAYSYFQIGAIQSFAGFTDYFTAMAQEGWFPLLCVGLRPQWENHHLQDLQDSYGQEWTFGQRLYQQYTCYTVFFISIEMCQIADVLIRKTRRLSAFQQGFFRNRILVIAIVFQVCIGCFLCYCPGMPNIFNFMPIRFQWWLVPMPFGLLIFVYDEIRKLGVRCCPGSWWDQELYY
Method in brief: (§3)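 Hog fundic mucosa microsomes. Vesicles (30 μg) preincubated with compound at 37 °C in 40 mM Tris-acetate pH 7.4, 7 mM NH4Cl, with or without KCl. Reaction started with 2 mM ATP (final), run 10 min at 37 °C, stopped with cold TCA plus charcoal. Released inorganic phosphate measured colorimetrically. IC50 from dose-response, mean of triplicates.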

[3] = biological target: T1, Potassium-transporting ATPase (Rattus norvegicus); experiment: Inhibition of isolated rat H+/K+ ATPase at 10 mg/kg; Inactive; type: functional, organism-based; set-up: dose 10 mg/kg; method in brief: as §1
Oryctolagus cuniculus [4] = species: Oryctolagus cuniculus; experiment: Antisecretory effect in isolated rabbit gastric glands as measured by aminopyrine uptake; type: functional, Stomach
Method in brief: (§4)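 Gastric glands from male New Zealand rabbits (1.5-2.0 kg), isolated by collagenase digestion at 37 °C, pH 7.4. Incubated with compound 45 min at 37 °C with vigorous shaking. Pellet and supernatant radioactivity counted by liquid scintillation. ID50 from at least six doses, duplicate at each dose.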

[5] = biological target: T1, Potassium-transporting ATPase (Rattus norvegicus); experiment: Inhibition of isolated rat H+/K+ ATPase.; type: protein-complex assay; method in brief: as §1
[6] = biological target: T2, Potassium-transporting ATPase (Sus scrofa) (UniProt P18434+P19156); experiment: as §2; type: protein-complex assay; settings: concentration not given here; method in brief: as §3
[7] = biological target: T1, Potassium-transporting ATPase (Rattus norvegicus); experiment: Activity was evaluated by measuring the inhibition of isolated rat H+/K+ ATPase at 10 mg/kg; type: organism-based; set-up: dose 10 mg/kg; method in brief: as §1
Rattus norvegicus = experiment: Inhibition of acid secretion was determined by the compound administered subcutaneously in rats; type: functional; settings: sc
Method in brief: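 Pylorus-ligated (Shay) rats: female Upjohn or Charles River rats fasted 24 h, water withheld the last 18 h. Compound given once sc. Pylorus ligated under ether, then 10 mL saline sc. Gastric juice acidity titrated with 0.1 M NaOH as output (mequiv/2 or 3 h). Usually 12 controls and 5-6 rats per dose.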

Oryctolagus cuniculus [8] = species: Oryctolagus cuniculus; experiment: Antisecretory effect in isolated rabbit gastric glands as measured by aminopyrine uptake; Inactive, 1E-4M concentration; type: functional; settings: Stomach; method in brief: as §4
Oryctolagus cuniculus [9] = species: Oryctolagus cuniculus; experiment: Antisecretory effect in isolated rabbit gastric glands as measured by aminopyrine uptake; no effect, 1E-4M concentration; type: functional; settings: Stomach; method in brief: as §4
[10] = biological target: T1, Potassium-transporting ATPase (Rattus norvegicus); experiment: Activity was evaluated by measuring the inhibition of isolated rat H+/K+ ATPase; no effect, 10 mg/kg sc
[11] = biological target: T1, Potassium-transporting ATPase (Rattus norvegicus); experiment: Activity administered subcutaneously was evaluated by measuring the inhibition of isolated rat H+/K+ ATPase; type: protein-complex assay; method in brief: as §1
[12] = biological target: T2, Potassium-transporting ATPase (Sus scrofa); experiment: Activity was evaluated by measuring the inhibition of isolated hog H+/K+ ATPase at concentration of 5E-4; type: protein-complex assay; method in brief: as §3

Structure (SMILES) | IC50 [2] [µM] | ID50 (Oryctolagus cuniculus [4]) [M] | ED50 [5] [mg/kg] | further results
CC(OC(=O)c1ccccc1)n1c([S+]([O-])Cc2ccccn2)nc2ccccc21 (stereo in doubt; 29a) [listing 1 of 2 here] | – | – | – | inhibition [1]: 27%
CCSc1ccnc(C[S+]([O-])c2nc3ccccc3n2CCN2CCCCC2)c1C (stereo not given) | 30 | 2e-05 | – | ED50 [3]: inactive
CCCCCCCC(=O)OCn1c([S+]([O-])Cc2ccccn2)nc2ccccc21 (stereo not given) | – | 2e-05 | 9 | –
CCOC(C)n1c([S+]([O-])Cc2ncc(C)c(OC)c2C)nc2ccccc21 (stereo not given) | 1500 | 1e-06 | 1 | –
COc1c(C)cnc(C[S+]([O-])c2nc3ccccc3n2COC(C)=O)c1C (stereo not given) | 500 | 2e-07 | 1 | –
CC(C)COC(=O)OCn1c([S+]([O-])Cc2ccccn2)nc2ccccc21 (stereo not given) | – | 2e-05 | 6 | –
CCOC(C)n1c([S+]([O-])Cc2nccc(SCC)c2C)nc2ccccc21 (stereo not given) | 200 | 5e-07 | 1.5 | –
CCSc1ccnc(C[S+]([O-])c2nc3ccccc3n2C(=O)OCC(C)C)c1C (stereo not given) | 5 | 4e-06 | 5 | –
Cn1c([S+]([O-])Cc2ccccn2)nc2ccccc21 (stereo not given) | – | 0.001 | – | ED50 [3]: inactive; inhibition [6]: 18%
CCSc1ccnc(C[S+]([O-])c2nc3ccccc3n2COC(C)=O)c1C (stereo not given) | 400 | 3e-07 | 2 | –
CCSc1ccnc(C[S+]([O-])c2nc3ccccc3n2C(=O)OCCCl)c1C (stereo not given) | 10 | 2e-06 | – | inhibition [7]: 40%
CCSc1ccnc(C[S+]([O-])c2nc3ccccc3n2CSc2ccccc2)c1C (stereo not given) | > 1000 | 8e-06 | – | ED50 [3]: inactive
CCSc1ccnc(C[S+]([O-])c2nc3ccccc3n2COC)c1C (stereo not given) | – | – | – | ED50 [3]: inactive; ID50 (Oryctolagus cuniculus [4]; Stomach): inactive
CCSc1ccnc(C[S+]([O-])c2nc3ccccc3[nH]2)c1C (stereo not given) [DISUPRAZOLE] | 20 | 1e-07 | 1 | ED50 (Rattus norvegicus): < 1 mg/kg
c1ccc(CSc2nc3ccccc3n2CN2CCOCC2)nc1 | – | – | – | ID50 (Oryctolagus cuniculus [8]): inactive; ED50 [3]: inactive
COc1c(C)cnc(C[S+]([O-])c2nc3ccccc3n2C(C)OC(C)=O)c1C (stereo not given) | 1500 | 4e-07 | < 1 | –
CCSc1ccnc(C[S+]([O-])c2nc3ccccc3n2C(=O)OCc2ccc([N+](=O)[O-])cc2)c1C (stereo not given) | 20 | 1.5e-06 | – | inhibition [7]: 44%
CC(=O)OC(C)n1c([S+]([O-])Cc2ccccn2)nc2ccccc21 (stereo in doubt; 18b) | – | – | – | ID50 (Oryctolagus cuniculus [9]): inactive
C=COC(=O)n1c([S+]([O-])Cc2nccc(SCC)c2C)nc2ccccc21 (stereo not given) | 30 | 1.5e-06 | 10 | –
CCSc1ccnc(CSc2nc3ccccc3n2CC2CO2)c1C (stereo not given) | – | 8e-05 | – | ED50 [3]: inactive
CCOCCn1c([S+]([O-])Cc2nccc(SCC)c2C)nc2ccccc21 (stereo not given) | 1000 | 2e-06 | – | ED50 [3]: inactive
CC(C)C(=O)OCn1c([S+]([O-])Cc2ccccn2)nc2ccccc21 (stereo not given) | – | 3e-05 | 4 | –
c1ccc(CSc2nc3ccccc3n2CCN2CCOCC2)nc1 | – | – | – | ID50 (Oryctolagus cuniculus [8]): inactive; ED50 [3]: inactive
CCSc1ccnc(C[S+]([O-])c2nc3ccccc3n2C(=O)OC(C)(C)C(Cl)(Cl)Cl)c1C (stereo not given) | 10 | 5e-05 | – | ED50 [10]: inactive

Structure (SMILES) | IC50 [2] [µM] | ID50 (Oryctolagus cuniculus [4]) [M] | ED50 [5] [mg/kg] | further results
CC(OC(=O)c1ccccc1)n1c([S+]([O-])Cc2ccccn2)nc2ccccc21 (stereo in doubt; 29b) | – | – | – | ID50 (Oryctolagus cuniculus [9]): inactive; inhibition [1]: 35%
[O-][N+]1(Cn2c(SCc3ccccn3)nc3ccccc32)CCOCC1 | – | – | – | ID50 (Oryctolagus cuniculus [8]): inactive; ED50 [3]: inactive
CCSc1ccnc(C[S+]([O-])c2nc3ccccc3n2C(=O)OC(C)C)c1C (stereo not given) | – | 1.5e-05 | 10 | –
CC(OC(=O)C(C)(C)C)n1c([S+]([O-])Cc2ccccn2)nc2ccccc21 (stereo in doubt; 30b) [listing 1 of 2 here] | – | 2e-05 | – | –
CCSc1ccnc(C[S+]([O-])c2nc3ccccc3n2C(=O)OCc2ccccc2)c1C (stereo not given) | 20 | 1.5e-06 | – | inhibition [7]: 40%
CCSc1ccnc(C[S+]([O-])c2nc3ccccc3n2C(=O)Oc2ccccc2)c1C (stereo not given) | 20 | 1.5e-06 | 5 | –
CCSc1ccnc(C[S+]([O-])c2nc3ccccc3n2COCCOC)c1C (stereo not given) | – | 1e-05 | – | ED50 [3]: inactive
CCCCCCCCOC(=O)n1c([S+]([O-])Cc2nccc(SCC)c2C)nc2ccccc21 (stereo not given) | – | 1e-05 | – | –
COc1c(C)cnc(C[S+]([O-])c2nc3ccccc3n2CCN2CCOCC2)c1C (stereo not given) | 1000 | 7e-05 | – | ED50 [3]: inactive
[O-][S+](Cc1ccccn1)c1nc2ccccc2n1CCN1CCOCC1 (stereo not given) | – | – | – | ID50 (Oryctolagus cuniculus [8]): inactive
CC(OC(=O)C(C)(C)C)n1c([S+]([O-])Cc2ccccn2)nc2ccccc21 (stereo in doubt; 30b) [listing 2 of 2 here] | – | – | – | inhibition [1]: 40%
COC(=O)CCC(=O)OCn1c([S+]([O-])Cc2ccccn2)nc2ccccc21 (stereo not given) | – | 2e-05 | 7 | –
CCSc1ccnc(C[S+]([O-])c2nc3ccccc3n2C(C)OC(C)=O)c1C (stereo in doubt; 19a) | – | – | 2 | –
CC(OC(=O)c1ccccc1)n1c([S+]([O-])Cc2ccccn2)nc2ccccc21 (stereo in doubt; 29a) [listing 2 of 2 here] | 400 | 4e-05 | – | –
CCOC(=O)n1c([S+]([O-])Cc2nccc(SCC)c2C)nc2ccccc21 (stereo not given) | 20 | 2e-06 | – | inhibition [7]: 61%
COc1ccc2[nH]c([S+]([O-])Cc3ncc(C)c(OC)c3C)nc2c1 (stereo not given) [OMEPRAZOLE] | – | 2e-07 | 1 | ED50 (Rattus norvegicus): < 1 mg/kg
CC(=O)OCn1c([S+]([O-])Cc2ccccn2)nc2ccccc21 (stereo not given) | 8 | 0.0001 | – | ED50 [11]: 5 mg/kg
CC(OC(=O)C(C)(C)C)n1c([S+]([O-])Cc2ccccn2)nc2ccccc21 (stereo in doubt; 30a) | – | – | – | ID50 (Oryctolagus cuniculus [9]): inactive; inhibition [1]: 32%
[O-][S+](Cc1ccccn1)c1nc2ccccc2[nH]1 (stereo not given) [TIMOPRAZOLE] | – | 2e-05 | 4 | ED50 (Rattus norvegicus): 2.5 mg/kg; inhibition [6]: 27%
COc1c(C)cnc(C[S+]([O-])c2nc3ccccc3[nH]2)c1C (stereo not given) | 20 | 2e-07 | – | –
CCSc1ccnc(C[S+]([O-])c2nc3ccccc3n2C(C)OC(C)=O)c1C (stereo in doubt; 19b) | – | – | 2 | –
CCSc1ccnc(C[S+]([O-])c2nc3ccccc3n2COC(=O)C(C)(C)C)c1C (stereo not given) | – | 5e-06 | 5 | inhibition [12]: 30%
CC(=O)OC(C)n1c([S+]([O-])Cc2ccccn2)nc2ccccc21 (stereo in doubt; 18a) | – | – | – | ID50 (Oryctolagus cuniculus [9]): inactive
